Test results published in ChEMBL document CHEMBL1811814, “Synthesis and evaluation of indole, pyrazole, chromone and pyrimidine based conjugates for tumor growth inhibitory activities--development of highly efficacious cytotoxic agents” (Eur J Med Chem, 2010).

Legend:
Type in all cases: functional
Design in all cases: scale not given: the % may be the effect or the level left
NCI-H322M = assay: Growth inhibition of human NCI-H322M cells assessed tumor cell growth at 10^-5 M
Outline: (§1)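 NCI 60-human-tumor-cell-line panel screen. Each compound was tested at a single concentration of 10^-5 M, and percent growth of tumor cells was recorded for each cell line. Growth inhibition was expressed from these percent-growth values.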

OVCAR-4 = assay: Growth inhibition of human OVCAR4 cells assessed tumor cell growth at 10^-5 M; outline: as §1
Malme-3M = assay: Growth inhibition of human MALME-3M cells assessed tumor cell growth at 10^-5 M; outline: as §1
SK-MEL-2 = assay: Growth inhibition of human SK-MEL-2 cells assessed tumor cell growth at 10^-5 M; outline: as §1
K562 = assay: Growth inhibition of human K562 cells assessed tumor cell growth at 10^-5 M; outline: as §1
HL-60(TB) = assay: Growth inhibition of human HL-60(TB) cells assessed tumor cell growth at 10^-5 M
Outline: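 HL-60(TB), part of the 60-line panel, tested at a single concentration of 10^-5 M. The read-out is percent tumor cell growth relative to untreated growth.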

MDA-MB-231 = assay: Growth inhibition of human MDA-MB-231 cells assessed tumor cell growth at 10^-5 M; outline: as §1
UACC-62 = assay: Growth inhibition of human UACC62 cells assessed tumor cell growth at 10^-5 M
Outline: (§2)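 Single-dose screen at 10^-5 M across the 60 human tumor cell line panel, run to NCI standards. The value is the percent growth of each cell line in the presence of compound. Compounds active at this dose moved on to five-concentration testing (10^-4 to 10^-8 M).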

SK-MEL-5 = assay: Growth inhibition of human SK-MEL-5 cells assessed tumor cell growth at 10^-5 M; outline: as §1
ACHN = assay: Growth inhibition of human ACHN cells assessed tumor cell growth at 10^-5 M; outline: as §1
OVCAR-3 = assay: Growth inhibition of human OVCAR3 cells assessed tumor cell growth at 10^-5 M; outline: as §1
A498 = assay: Growth inhibition of human A498 cells assessed tumor cell growth at 10^-5 M; outline: as §1
NCI-H522 = assay: Growth inhibition of human NCI-H522 cells assessed tumor cell growth at 10^-5 M; outline: as §1
HOP-62 = assay: Growth inhibition of human HOP62 cells assessed tumor cell growth at 10^-5 M; outline: as §1
T47D = assay: Growth inhibition of human T47D cells assessed tumor cell growth at 10^-5 M; outline: as §2
HCT-15 = assay: Growth inhibition of human HCT15 cells assessed tumor cell growth at 10^-5 M; outline: as §1
MCF7 = assay: Growth inhibition of human MCF7 cells assessed tumor cell growth at 10^-5 M; outline: as §1
SW-620 = assay: Growth inhibition of human SW620 cells assessed tumor cell growth at 10^-5 M; outline: as §2
M14 = assay: Growth inhibition of human M14 cells assessed tumor cell growth at 10^-5 M; outline: as §1
NCI/ADR-RES = assay: Growth inhibition of human NCI/ADR-RES cells assessed tumor cell growth at 10^-5 M; outline: as §1
[1] = Growth inhibition of human Hs 578T cells assessed tumor cell growth at 10^-5 M; outline: as §1
786-0 = assay: Growth inhibition of human 786-0 cells assessed tumor cell growth at 10^-5 M; outline: as §1
SF-295 = assay: Growth inhibition of human SF295 cells assessed tumor cell growth at 10^-5 M; outline: as §1
SR = assay: Growth inhibition of human SR cells assessed tumor cell growth at 10^-5 M; outline: as §2
A549 = assay: Growth inhibition of human A549 cells assessed tumor cell growth at 10^-5 M; outline: as §1
SF-268 = assay: Growth inhibition of human SF268 cells assessed tumor cell growth at 10^-5 M; outline: as §1
DU-145 = assay: Growth inhibition of human DU145 cells assessed tumor cell growth at 10^-5 M; outline: as §1
OVCAR-8 = assay: Growth inhibition of human OVCAR8 cells assessed tumor cell growth at 10^-5 M; outline: as §1
SK-OV-3 = assay: Growth inhibition of human SKOV3 cells assessed tumor cell growth at 10^-5 M; outline: as §1
[2] = Growth inhibition of human […] cells assessed tumor cell growth at 10^-5 M; outline: as §1
COLO 205 = assay: Growth inhibition of human COLO205 cells assessed tumor cell growth at 10^-5 M; outline: as §1
LOX IMVI = assay: Growth inhibition of human LOXIMVI cells assessed tumor cell growth at 10^-5 M; outline: as §1
UO-31 = assay: Growth inhibition of human UO31 cells assessed tumor cell growth at 10^-5 M; outline: as §2
IGROV-1 = assay: Growth inhibition of human IGROV1 cells assessed tumor cell growth at 10^-5 M; outline: as §1
SN12C = assay: Growth inhibition of human SN12C cells assessed tumor cell growth at 10^-5 M; outline: as §1
SF-539 = assay: Growth inhibition of human SF539 cells assessed tumor cell growth at 10^-5 M; outline: as §1
HCT-116 = assay: Growth inhibition of human HCT116 cells assessed tumor cell growth at 10^-5 M; outline: as §1
MOLT-4 = assay: Growth inhibition of human MOLT4 cells assessed tumor cell growth at 10^-5 M; outline: as §1
NCI-H460 = assay: Growth inhibition of human NCI-H460 cells assessed tumor cell growth at 10^-5 M; outline: as §1
TK-10 = assay: Growth inhibition of human TK10 cells assessed tumor cell growth at 10^-5 M; outline: as §2
PC-3 = assay: Growth inhibition of human PC3 cells assessed tumor cell growth at 10^-5 M; outline: as §1
SNB-19 = assay: Growth inhibition of human SNB19 cells assessed tumor cell growth at 10^-5 M; outline: as §2
NCI-H23 = assay: Growth inhibition of human NCI-H23 cells assessed tumor cell growth at 10^-5 M; outline: as §1
EKVX = assay: Growth inhibition of human EKVX cells assessed tumor cell growth at 10^-5 M; outline: as §1
HT-29 = assay: Growth inhibition of human HT-29 cells assessed tumor cell growth at 10^-5 M; outline: as §1
NCI-H226 = assay: Growth inhibition of human NCI-H226 cells assessed tumor cell growth at 10^-5 M; outline: as §1
SNB-75 = assay: Growth inhibition of human SNB75 cells assessed tumor cell growth at 10^-5 M; outline: as §2
U-251 = assay: Growth inhibition of human U251 cells assessed tumor cell growth at 10^-5 M; outline: as §2
CAKI-1 = assay: Growth inhibition of human Caki1 cells assessed tumor cell growth at 10^-5 M; outline: as §1
OVCAR-5 = assay: Growth inhibition of human OVCAR5 cells assessed tumor cell growth at 10^-5 M; outline: as §1
RXF 393 = assay: Growth inhibition of human RXF393 cells assessed tumor cell growth at 10^-5 M; outline: as §1
SK-MEL-28 = assay: Growth inhibition of human SK-MEL-28 cells assessed tumor cell growth at 10^-5 M; outline: as §1
KM12 = assay: Growth inhibition of human KM12 cells assessed tumor cell growth at 10^-5 M; outline: as §1
MDA-MB-468 = assay: Growth inhibition of human MDA-MB-468 cells assessed tumor cell growth at 10^-5 M; outline: as §1
MDA-MB-435 = assay: Growth inhibition of human MDA-MB-435 cells assessed tumor cell growth at 10^-5 M; outline: as §1

Cc1ccc(S(=O)(=O)N2C(=O)/C(=C\c3cn(S(=O)(=O)c4ccc(C)cc4)c4ccccc34)c3ccccc32)cc1
Activity (NCI-H322M): 102.4%
Activity (OVCAR-4): 100.5%
Activity (Malme-3M): 97.7%
Activity (SK-MEL-2): 68.1%
Activity (K562): 83.9%
Activity (HL-60(TB)): 85.6%
Activity (MDA-MB-231): 84.2%
Activity (UACC-62): 82.1%
Activity (SK-MEL-5): 98.1%
Activity (ACHN): 91.3%
Activity (OVCAR-3): 107.8%
Activity (A498): 96.8%
Activity (NCI-H522): 49.7%
Activity (HOP-62): 80.2%
Activity (T47D): 94.8%
Activity (HCT-15): 97.4%
Activity (MCF7): 93.9%
Activity (SW-620): 94.8%
Activity (M14): 100.7%
Activity (NCI/ADR-RES): 95.6%
Activity [1]: 74.8%
Activity (786-0): 71.2%
Activity (SF-295): 91.8%
Activity (SR): 70.4%
Activity (A549): 87.4%
Activity (SF-268): 84.9%
Activity (DU-145): 100%
Activity (OVCAR-8): 76%
Activity (SK-OV-3): 81%
Activity [2]: 92.6%
Activity (COLO 205): 107.3%
Activity (LOX IMVI): 82.3%
Activity (UO-31): 77.1%
Activity (IGROV-1): 105%
Activity (SN12C): 98.9%
Activity (SF-539): 88%
Activity (HCT-116): 83.1%
Activity (MOLT-4): 90.4%
Activity (NCI-H460): 93.2%
Activity (TK-10): 65.5%
Activity (PC-3): 71.7%
Activity (SNB-19): 82.9%
Activity (NCI-H23): 96.5%
Activity (EKVX): 99.9%
Activity (HT-29): 90%
Activity (NCI-H226): 97.5%
Activity (SNB-75): 40.2%
Activity (U-251): 76.2%
Activity (CAKI-1): 89.6%
Activity (OVCAR-5): 96.2%
Activity (RXF 393): 77%
Activity (SK-MEL-28): 100.5%
Activity (KM12): 103.9%
Activity (MDA-MB-468): 103.8%
Activity (MDA-MB-435): 109.2%

O=C1/C(=C\c2cn(Cc3ccccc3)c3ccccc23)c2ccccc2N1Cc1ccccc1
Activity (NCI-H322M): 103.8%
Activity (OVCAR-4): 84.4%
Activity (Malme-3M): 121.4%
Activity (SK-MEL-2): 86.4%
Activity (K562): 95.2%
Activity (HL-60(TB)): 103.6%
Activity (MDA-MB-231): 100.6%
Activity (UACC-62): 82.6%
Activity (SK-MEL-5): 84.4%
Activity (ACHN): 85.4%
Activity (OVCAR-3): 84.3%
Activity (A498): 96.6%
Activity (NCI-H522): 31.8%
Activity (HOP-62): 90.9%
Activity (T47D): 57%
Activity (HCT-15): 77.7%
Activity (MCF7): 3.6%
Activity (SW-620): 97.1%
Activity (M14): 96.6%
Activity (NCI/ADR-RES): 92%
Activity [1]: 96%
Activity (786-0): 99.1%
Activity (SF-295): 108.8%
Activity (SR): 96.6%
Activity (A549): 81.6%
Activity (SF-268): 92.3%
Activity (DU-145): 100.2%
Activity (OVCAR-8): 88.9%
Activity (SK-OV-3): 92.4%
Activity [2]: 76.9%
Activity (COLO 205): 89.8%
Activity (LOX IMVI): 84%
Activity (UO-31): 82.3%
Activity (IGROV-1): 66.8%
Activity (SN12C): 104%
Activity (SF-539): 94.7%
Activity (HCT-116): 64.7%
Activity (MOLT-4): 98.9%
Activity (NCI-H460): 88.6%
Activity (TK-10): 85.3%
Activity (PC-3): 80.8%
Activity (SNB-19): 106.1%
Activity (NCI-H23): 88.6%
Activity (EKVX): 85.2%
Activity (HT-29): 90%
Activity (SNB-75): 89.5%
Activity (U-251): 92.9%
Activity (CAKI-1): 72%
Activity (OVCAR-5): 106.7%
Activity (RXF 393): 73.5%
Activity (SK-MEL-28): 104.8%
Activity (KM12): 87.9%
Activity (MDA-MB-468): 46.6%
Activity (MDA-MB-435): 110.5%

O=C1/C(=C\c2cn(C(=O)c3ccc(Cl)cc3)c3ccccc23)c2ccccc2N1C(=O)c1ccc(Cl)cc1
Activity (NCI-H322M): 98.5%
Activity (OVCAR-4): 71.9%
Activity (Malme-3M): 126%
Activity (SK-MEL-2): 49.8%
Activity (K562): 83.8%
Activity (HL-60(TB)): 54.1%
Activity (MDA-MB-231): 81.2%
Activity (UACC-62): 88.9%
Activity (SK-MEL-5): 74.8%
Activity (ACHN): 63.2%
Activity (OVCAR-3): 84.2%
Activity (A498): 81%
Activity (NCI-H522): 6%
Activity (HOP-62): 61.3%
Activity (T47D): 61.7%
Activity (HCT-15): 65.8%
Activity (MCF7): 71.1%
Activity (SW-620): 93.1%
Activity (M14): 79.1%
Activity (NCI/ADR-RES): 83.4%
Activity [1]: 80.5%
Activity (786-0): 93.7%
Activity (SF-295): 101.9%
Activity (SR): 56.1%
Activity (A549): 63.2%
Activity (SF-268): 77.5%
Activity (DU-145): 85%
Activity (OVCAR-8): 78.6%
Activity (SK-OV-3): 77%
Activity [2]: 57.4%
Activity (COLO 205): 104.7%
Activity (LOX IMVI): 67.7%
Activity (UO-31): 64.4%
Activity (IGROV-1): 80%
Activity (SN12C): 80.7%
Activity (SF-539): 67.3%
Activity (HCT-116): 65.1%
Activity (MOLT-4): 61.5%
Activity (NCI-H460): 86%
Activity (TK-10): 55.3%
Activity (PC-3): 65.7%
Activity (SNB-19): 98.2%
Activity (NCI-H23): 83.1%
Activity (EKVX): 70.7%
Activity (HT-29): 70.4%
Activity (NCI-H226): 89.4%
Activity (SNB-75): 54.4%
Activity (U-251): 74.1%
Activity (CAKI-1): 73.8%
Activity (OVCAR-5): 114.7%
Activity (RXF 393): 83.2%
Activity (SK-MEL-28): 103%
Activity (KM12): 24.2%
Activity (MDA-MB-468): 51.7%
Activity (MDA-MB-435): 97.5%
